Results on 78 compounds are retold here after PubChem BioAssay AID1656 (Sanford-Burnham Center for Chemical Genomics, 2009).

As usually defined, the inhibition is the drop in the measured response relative to a control, in per cent.

About 950 (0.4%) of roughly 240,000 compounds were called active.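 The calls were made as follows: active = lipid droplet intensity inhibited by at least 50%, with more than 500 cells counted; inconclusive = wells with under 300 cells, treated as cytotoxic; inactive = the rest.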 The sample as a whole holds a higher share of actives than the screen did.

The nature of this experiment: oleate-induced lipid droplet accumulation in AML12 cells – imaging, high-throughput imaging, BODIPY stain, primary screen (AID 1656).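 As to cell count: cells counted across two imaged fields per well.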 The conditions noted are these: AML12 mouse hepatocytes, oleate lipid droplets, at 6.5 µM; cell count: measured here: cell count, cytotoxicity flag; inhibition: stronger effect = higher value. In a few lines:
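Assay system: AML12 hepatocytes (mouse); Probe or stimulus: oleic acid at 100 µM to induce lipid droplet formation; Dosing: compound at 6.5 µM only; Schedule: compound with oleate, overnight; Detection: fluorescence imaging, 20x objective, two fields per well; Measure: % inhibition of lipid droplet signal.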
In the case of `COc1ccc(CCNC(=O)CCCCCNC(=O)N2CCn3c2nc2ccccc23)cc1OC`, the cell count came out at 692 cells and the inhibition was 0.7% (inactive).

On to `O=C(C1CCCN(S(=O)(=O)c2ccc([N+](=O)[O-])cc2)C1)N1CCCCC1` (stereo unspecified), for which the cell count is 814 cells and the inhibition is 0.4% (inactive).

Turning to `CCOCCCNc1nc(-c2ccccc2)nc2ccccc12`, the cell count turned out to be 835 cells and the inhibition is 1.2% (inactive).

On to `CC(C)c1ccc(N(C(=O)c2ccco2)C(C(=O)NC2CCCC2)c2cccnc2)cc1` (stereo unspecified), for which the cell count was determined as 761 cells and the inhibition is -17.7% (inactive).

`COc1ccc(Cl)cc1NC(=O)CN(C)C(=O)CCCc1c[nH]c2ccccc12`: the cell count was 812 cells and the inhibition was 53.5% (active).

Turning to `COC(=O)c1ccc(COc2ccc(/C=C/C(=O)c3ccc(OC)c(CSCC(=O)O)c3)cc2OC)cc1`, the cell count was found to be 891 cells and the inhibition was -2% (inactive).

For the compound `CCC(C)[C@H](NC(=O)N1CCn2c1nc1ccccc12)C(=O)NCc1ccc(OC)cc1` (stereo partly specified), the cell count amounted to 712 cells and the inhibition is 28% (inactive).

With `CCC(CC)NC(=O)/C=C/c1cccc([N+](=O)[O-])c1`, the cell count amounted to 628 cells and the inhibition is -7.2% (inactive).

With `Cc1ccc(/C=C2/SC(=S)N(CCC(=O)NCCCN3CCOCC3)C2=O)cc1`, the cell count worked out at 794 cells and the inhibition was -18.3% (inactive).

With `COc1ccc(-c2csc(NC(=O)CCCc3cccs3)n2)cc1`, the cell count amounted to 687 cells and the inhibition is -3.2% (inactive).

In the case of `COc1ccc(/C=N/NC(=O)c2ccccc2)cc1OS(=O)(=O)c1ccccc1`, the cell count worked out at 657 cells and the inhibition is -6% (inactive).

Take `CCc1ccc(NC(=O)C(C)OC(=O)/C=C/c2cccc([N+](=O)[O-])c2)cc1` (stereo unspecified): the cell count worked out at 651 cells and the inhibition was 60% (active).

As for `CCc1ccc2nc(N(CCCN(C)C)C(=O)c3ccc4c(c3)OCCO4)sc2c1`, the cell count was found to be 802 cells and the inhibition is 0% (inactive).

In the case of `COc1ccc(Oc2cn[nH]c2-c2ccc(OC)cc2O)cc1`, the cell count was determined as 836 cells and the inhibition is -10.9% (inactive).

Regarding `CCOC(=O)C1(Cc2ccccc2C)CCCN(C(=O)CCc2c(C)noc2C)C1` (stereo unspecified), the cell count was found to be 656 cells and the inhibition was -27.4% (inactive).

For the compound `COc1ccc(/C=C2\SC(=S)N(CCCC(=O)NC3CCCC3)C2=O)cc1OC`, the cell count came out at 711 cells and the inhibition was -15.3% (inactive).

In the case of `CCOCCCN(C)C1CCN(C(=O)c2oc3ccccc3c2NC(=O)COc2cccc(C)c2)CC1`, the cell count turned out to be 640 cells and the inhibition was -24.8% (inactive).

In the case of `CC1CCCN(CCCNC(=O)CN2C(=O)COc3ccc(S(=O)(=O)N4CCOCC4)cc32)C1` (stereo unspecified), the cell count came to 780 cells and the inhibition was -12.4% (inactive).

In the case of `CN(CC1CCCO1)S(=O)(=O)c1ccc(C(=O)Nc2ccc(F)cc2)cc1` (stereo unspecified), the cell count came to 687 cells and the inhibition is -1.2% (inactive).

Turning to `CCC(C(=O)NCc1ccc(OC)cc1)n1nc(C)n2c(cc3occc32)c1=O` (stereo unspecified), the cell count worked out at 780 cells and the inhibition was -2.7% (inactive).

`CCn1cc(S(=O)(=O)c2cccc(C)c2)c(=O)c2cc(F)c(N3CCN(C)CC3)cc21`: the cell count came to 738 cells and the inhibition is 7.2% (inactive).

With `CCn1c(SCc2cccc(C(=O)O)c2)nnc1-c1ccc(Cl)cc1`, the cell count was 802 cells and the inhibition was 11.8% (inactive).

For `CC1CC(C)CN(CCOc2cccc3ccccc23)C1` (stereo unspecified), the cell count was 797 cells and the inhibition is -2.9% (inactive).

In the case of `CCCCN1C(=O)/C(=C2/C=CC=CN2C)SC1=S`, the cell count was found to be 765 cells and the inhibition was -17.5% (inactive).

Regarding `CC(C)c1ccc(NC2CCCN(C(=O)c3ccncc3)C2)cc1` (stereo unspecified), the cell count came to 631 cells and the inhibition was -2.4% (inactive).

On to `CN1CCN(CCNC(=O)Nc2ccccc2[N+](=O)[O-])CC1`, for which the cell count stood at 440 cells and the inhibition was 10.2% (inactive).

Take `CCOC(=O)C1=C(CC)OC(N)=C(C#N)C1c1ccc(F)cc1F` (stereo unspecified): the cell count turned out to be 769 cells and the inhibition is 70.2% (active).

Consider `COc1ccc(C)cc1Nc1n[n+](-c2ccccc2)c(-c2cccc(Cl)c2Cl)s1`, for which the cell count turned out to be 778 cells and the inhibition was -4.7% (inactive).

In the case of `O=C(CN1CCOCC1)Nc1ccccc1`, the cell count came to 743 cells and the inhibition is 1.4% (inactive).

With `CCC(=O)N1CCN(c2ccccc2NC(=O)COc2cccc(C)c2C)CC1`, the cell count turned out to be 823 cells and the inhibition is -15% (inactive).

For the compound `Cc1ccc2cc(C)c(N3CCN(c4ccc(F)cc4)CC3)nc2c1`, the cell count turned out to be 820 cells and the inhibition is 15% (inactive).

`Cc1ccc(-n2nc3c(=O)n(C(C)C(=O)NCc4ccc5c(c4)OCO5)nc(C)c3c2C)cc1` (stereo unspecified): the cell count stood at 665 cells and the inhibition is 15.4% (inactive).

As for `CN(C(=O)c1cc2c(=O)n3ccccc3nc2s1)C1CCCCC1`, the cell count came to 654 cells and the inhibition is -14.1% (inactive).

`CC(C)(C)NS(=O)(=O)c1ccc(NC(=O)C2CCCO2)cc1` (stereo unspecified): the cell count was determined as 829 cells and the inhibition is 2.6% (inactive).

Take `COCCCNC(=O)CN1C(=O)CSc2ccc(S(=O)(=O)N3CCOCC3)cc21`: the cell count was 798 cells and the inhibition was 59.7% (active).

With `CCOC(=O)CC1(NC(=O)c2cc(COc3cncc(Cl)c3)on2)CCCCC1`, the cell count was 665 cells and the inhibition was 11.8% (inactive).

As for `CC1CCN(CCCNC(=O)CN2C(=O)CSc3ccc(S(=O)(=O)N4CCCCC4)cc32)CC1`, the cell count was 719 cells and the inhibition is 8% (inactive).

Take `COc1ccc(CCNC(=O)CCc2cn(C)c3ccccc23)c(OC)c1`: the cell count is 811 cells and the inhibition is 15.9% (inactive).

Regarding `CCCC(=O)Nc1nnc(-c2ccccc2)o1`, the cell count came out at 702 cells and the inhibition was 4.2% (inactive).

Consider `Cc1ccc(-c2csc(NC(=O)Cc3cccs3)n2)cc1C`, for which the cell count was found to be 732 cells and the inhibition was 12.4% (inactive).

As for `Cc1cc(C(C)(C)C)n2nc(C)c(-c3ccccc3)c2n1`, the cell count stood at 401 cells and the inhibition is 2% (inactive).

With `CN(CC1CCCN(CCc2cccc(C(F)(F)F)c2)C1)C(=O)c1ccc2nc[nH]c2c1` (stereo unspecified), the cell count came to 744 cells and the inhibition is -11.4% (inactive).

Consider `CCCN(CCC)c1ccc(C(O)c2nnc(-c3ccccc3)o2)cc1` (stereo unspecified), for which the cell count amounted to 691 cells and the inhibition is 69.3% (active).

Turning to `COc1ccc(C(=O)N2CCCCC2C(=O)Nc2ccc(-n3nc(C)cc3C)cc2)o1` (stereo unspecified), the cell count came out at 694 cells and the inhibition is -12.1% (inactive).

In the case of `CC(C)(C)NC(=O)Cn1cnc2cc([N+](=O)[O-])ccc2c1=O`, the cell count came to 720 cells and the inhibition is 58.1% (active).

Take `COc1ccc(C(=O)Nc2ccccc2C(=O)NCc2ccco2)cc1`: the cell count is 738 cells and the inhibition was -20.2% (inactive).

On to `CCOc1cc(NC(=O)Nc2ccccc2)c(OCC)cc1NC(=O)CC`, for which the cell count is 783 cells and the inhibition is 4.2% (inactive).

With `CC(=O)N1CCN(c2ccccc2NC(=S)NC(=O)c2cc3ccccc3o2)CC1`, the cell count was 682 cells and the inhibition was 29.4% (inactive).

Take `CCOc1ccc(CCNC(=O)C(CC)n2nc(C)n3c(cc4sccc43)c2=O)cc1OCC` (stereo unspecified): the cell count is 786 cells and the inhibition was 85.5% (active).

Take `O=C(NC(=S)Nc1ccccc1N1CCCCC1)c1ccc(F)cc1`: the cell count was found to be 720 cells and the inhibition was 8.8% (inactive).

With `N#C/C(=C\C1=C(N2CCOCC2)C(=C\c2ccccc2)/CC1)C(=O)Nc1ccccc1F`, the cell count came out at 430 cells and the inhibition was 56.4% (active).

For the compound `CCSc1nsc(NC(=O)Nc2ccccc2OC)n1`, the cell count was 808 cells and the inhibition is -10.6% (inactive).

With `C(=N/Nc1cc(N2CCOCC2)nc(N2CCOCC2)n1)/c1ccccc1`, the cell count amounted to 583 cells and the inhibition is 120% (active).

Take `Cc1c(C=O)c2ccccc2n1CCOc1ccccc1`: the cell count is 839 cells and the inhibition was -1% (inactive).

With `COc1ccc(C(CNC(=O)COc2ccccc2OC)N2CCCCC2)cc1` (stereo unspecified), the cell count was 697 cells and the inhibition is -15% (inactive).

On to `OC(c1nnc(-c2ccccc2)o1)c1cccs1` (stereo unspecified), for which the cell count worked out at 773 cells and the inhibition is 16.7% (inactive).

Regarding `COCn1c(C(O)c2ccccc2)cc2ccccc21` (stereo unspecified), the cell count stood at 813 cells and the inhibition was -9.2% (inactive).

Take `CC(C)CCn1c(=O)c2c(nc3n2CCCN3Cc2ccccc2)n(C)c1=O`: the cell count was 827 cells and the inhibition was -12.4% (inactive).

`CCn1c(=S)sc2c(=O)n(CC(=O)Nc3cccc(Br)c3)c(C)nc21`: the cell count turned out to be 740 cells and the inhibition is 8.5% (inactive).

As for `Cc1cccc(N2CCN(C(=O)c3cccc(N4C(=O)C5C6C=CC(C6)C5C4=O)c3)CC2)c1C` (stereo unspecified), the cell count is 793 cells and the inhibition is -0.4% (inactive).

Regarding `COc1cc2ccccc2cc1C(=O)Nc1ccc(N2CCOCC2)cc1`, the cell count is 835 cells and the inhibition was -4.2% (inactive).

As for `CCOC(=O)CC1C(=O)NCCN1c1nc2c(C)cccn2c(=O)c1/C=C1\SC(=S)N(C(C)CC)C1=O` (stereo unspecified), the cell count stood at 696 cells and the inhibition is 36.8% (inactive).

Regarding `CCCNC(=O)CCc1c(C)nc2c(c(C)nn2-c2ccc(C)cc2)c1C`, the cell count was 848 cells and the inhibition is 10.2% (inactive).

As for `CCOc1ccc(CCNC(=O)C2=C(C)C(=O)OC23CCC(C)CC3)cc1OCC` (stereo unspecified), the cell count came to 788 cells and the inhibition was 17.6% (inactive).

With `CCCCN1C(=O)/C(=C/C=C2/C=Cc3ccccc3N2CC)SC1=S`, the cell count came to 734 cells and the inhibition is 56.1% (active).

`COc1cc(/C=C/C(=O)N2CCc3ccccc3C2)cc(OC)c1OC`: the cell count worked out at 825 cells and the inhibition was 0% (inactive).

For `COc1ccccc1CCNS(=O)(=O)c1cc2c3c(c1)C(C)C(=O)N3CCC2` (stereo unspecified), the cell count amounted to 707 cells and the inhibition is -4% (inactive).

Take `O=C(c1ccc(OC2CCN(C/C=C/c3ccc(F)cc3)CC2)cc1)N1CCCCC1`: the cell count amounted to 815 cells and the inhibition was 2% (inactive).

As for `COc1ccc(NC(=O)NCCN2CCN(c3ccc(C)cc3)CC2)c(Cl)c1`, the cell count was determined as 800 cells and the inhibition is -0.4% (inactive).

Turning to `O=C(N/C(=C\c1ccc([N+](=O)[O-])cc1)C(=O)N1CCOCC1)c1cccc(Br)c1`, the cell count came to 652 cells and the inhibition is -42.9% (inactive).

Consider `CC(C)=CCCC(C)CN1CCC(n2nccc2NC(=O)c2ccccc2)CC1` (stereo unspecified), for which the cell count came out at 722 cells and the inhibition is 2.9% (inactive).

As for `O=C(Nc1ccc(F)cc1)c1ccc(S(=O)(=O)NCc2cccnc2)cc1`, the cell count came out at 806 cells and the inhibition is -51.8% (inactive).

For the compound `COc1ccc(C(C(=O)NC(C)(C)C)N(Cc2ccc(F)cc2)C(=O)CCC(=O)Nc2cc(C)on2)cc1` (stereo unspecified), the cell count amounted to 757 cells and the inhibition is 96.7% (active).

Regarding `Cc1cc(C(=O)Cn2cnc3cc([N+](=O)[O-])ccc3c2=O)c(C)n1CC1CCCO1` (stereo unspecified), the cell count was 680 cells and the inhibition was -0.6% (inactive).

With `N#C/C(=C\c1ccccc1C(F)(F)F)C(=O)Nc1ccccc1F`, the cell count turned out to be 614 cells and the inhibition is 1.8% (inactive).

As for `COc1ccc(-c2nonc2NC(=O)c2oc3ccc(F)cc3c2C)cc1OC`, the cell count was determined as 738 cells and the inhibition was 39.5% (inactive).

As to `COc1ccc(/C=C(/CC(=O)Nc2ccc(C)cc2)c2nc3ccccc3s2)cc1`, the cell count worked out at 713 cells and the inhibition is -0.1% (inactive).

Regarding `CC1(C)CC(=O)C(N=Nc2c(F)cccc2F)=C(O)C1`, the cell count was 713 cells and the inhibition is 8.6% (inactive).
